Data from ChEMBL document CHEMBL1141276, “Cytotoxic and Antihaptotactic beauvericin analogues from precursor-directed biosynthesis with the insect pathogen Beauveria bassiana ATCC 7159” (J Nat Prod, 2007).

Key:
[1] = Ratio of cytotoxic IC50 to antihaptotactic IC50 in PC-3M cells; format: functional, Homo sapiens
Method in brief: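 Index computed as the MTT cytotoxicity IC50 divided by the wound-healing antihaptotactic IC50. Both IC50s were measured in PC-3M cells, each averaged from 2–4 independent experiments with 4 replicates.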

[2] = Antihaptotactic activity in human PC-3M cells assessed as inhibition of cell migration by wound healing assay; format: functional, cell-based
Method in brief: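 Wound-healing (scratch) migration assay on a PC-3M monolayer, with the wound closure quantified. The result is the IC50 for inhibition of migration in µM, averaged from 2–4 independent experiments with 4 replicates each.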

[3] = Cytotoxicity against human PC-3M cells by MTT assay; format: functional, cell-based
Method in brief: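 Tetrazolium (MTT) cytotoxicity assay on monolayers of the metastatic prostate cancer line PC-3M. The result is given as IC50 in µM, averaged from 2–4 independent experiments with 4 replicates each.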

SMILES: CC[C@H]1OC(=O)[C@H](Cc2ccccc2)N(C)C(=O)[C@@H](CC)OC(=O)[C@H](Cc2ccccc2)N(C)C(=O)[C@@H](CC)OC(=O)[C@H](Cc2ccccc2)N(C)C1=O [BEAUVERICIN G3]
- Ratio [1]: 0.9
- IC50 [2]: 17.2 µM
- IC50 [3]: 16.3 µM

SMILES: CC(C)[C@H]1OC(=O)[C@H](Cc2cccc(F)c2)N(C)C(=O)[C@@H](C(C)C)OC(=O)[C@H](Cc2cccc(F)c2)N(C)C(=O)[C@@H](C(C)C)OC(=O)[C@H](Cc2cccc(F)c2)N(C)C1=O [BEAUVERICIN H3]
- Ratio [1]: 1.4
- IC50 [2]: 3.2 µM
- IC50 [3]: 4.4 µM

SMILES: CC(C)[C@H]1OC(=O)[C@H](Cc2cccc(F)c2)N(C)C(=O)[C@@H](C(C)C)OC(=O)[C@H](Cc2cccc(F)c2)N(C)C(=O)[C@@H](C(C)C)OC(=O)[C@H](Cc2ccccc2)N(C)C1=O [BEAUVERICIN H2]
- Ratio [1]: 1.9
- IC50 [2]: 3.2 µM
- IC50 [3]: 6.2 µM

SMILES: CC(C)[C@@H]1OC(=O)[C@@H](Cc2ccccc2)N(C)C(=O)[C@H](C(C)C)OC(=O)[C@@H](Cc2ccccc2)N(C)C(=O)[C@H](C(C)C)OC(=O)[C@@H](Cc2ccccc2)N(C)C1=O [BEAUVERICIN]
- Ratio [1]: 2.3
- IC50 [2]: 3.5 µM
- IC50 [3]: 8 µM

SMILES: CC[C@H]1OC(=O)[C@H](Cc2ccccc2)N(C)C(=O)[C@@H](C(C)C)OC(=O)[C@H](Cc2ccccc2)N(C)C(=O)[C@@H](C(C)C)OC(=O)[C@H](Cc2ccccc2)N(C)C1=O [BEAUVERICIN G1]
- Ratio [1]: 1.3
- IC50 [2]: 3.8 µM
- IC50 [3]: 5 µM

SMILES: CC(C)[C@H]1OC(=O)[C@H](Cc2cccc(F)c2)N(C)C(=O)[C@@H](C(C)C)OC(=O)[C@H](Cc2ccccc2)N(C)C(=O)[C@@H](C(C)C)OC(=O)[C@H](Cc2ccccc2)N(C)C1=O [BEAUVERICIN H1]
- Ratio [1]: 2.3
- IC50 [2]: 3.2 µM
- IC50 [3]: 7.4 µM

SMILES: CC[C@H]1OC(=O)[C@H](Cc2ccccc2)N(C)C(=O)[C@@H](CC)OC(=O)[C@H](Cc2ccccc2)N(C)C(=O)[C@@H](C(C)C)OC(=O)[C@H](Cc2ccccc2)N(C)C1=O [BEAUVERICIN G2]
- Ratio [1]: 1.4
- IC50 [2]: 7.6 µM
- IC50 [3]: 10.4 µM
